Data published in ChEMBL document CHEMBL4325893, “Synthesis and antibacterial profiles of targeted triclosan derivatives” (2019).
In brackets after ≈: the same amount, converted by molar mass.

Legend:
Streptococcus pneumoniae = test: Antibacterial activity against Streptococcus pneumoniae ATCC 49619 after 18 hrs; format: functional; settings: ATCC 49619, 18 h
Procedure, shortened: (§1)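 Broth microdilution in Nutrient Broth No. 2. Ethanol stocks were diluted in broth to 0.01–128 µg/ml for triclosan and 0.25–256 µg/ml for glycosides. Overnight 37°C NB2 cultures were diluted 1 in 10^4 in saline and added to the wells. Plates were incubated at 37°C with OD read every 15 min after agitation. MIC was the lowest concentration giving no OD increase at 18 h.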

Proteus mirabilis = test: Antibacterial activity against Proteus mirabilis ATCC 12453 after 18 hrs; format: functional; settings: ATCC 12453, 18 h
Procedure, shortened: (§2)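 Broth microdilution in Nutrient Broth No. 2; stocks in ethanol diluted to 0.01–128 µg/ml (triclosan) or 0.25–256 µg/ml (glycosides). Overnight 37 °C NB2 cultures diluted 1 in 10^4 in saline and added to the dilutions. Incubation at 37 °C with agitation, OD read every 15 min; MIC is the lowest concentration preventing any OD rise after 18 h.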

Escherichia coli [1] = test: Antibacterial activity against Escherichia coli 700728 after 18 hrs; format: functional; settings: Escherichia coli, 700728, 18 h; procedure, shortened: as §2
Klebsiella aerogenes [2] = test: Antibacterial activity against Enterobacter aerogenes ATCC 13048 after 18 hrs; format: functional; settings: ATCC 13048, 18 h; procedure, shortened: as §2
[3] = Antibacterial activity against Enterobacter cloacae ATCC 13047 after 18 hrs; format: functional, Enterobacter cloacae subsp. cloacae; settings: ATCC 13047, 18 h; procedure, shortened: as §2
Enterococcus faecalis = test: Antibacterial activity against Enterococcus faecalis ATCC 33186 after 18 hrs; format: functional; settings: ATCC 33186, 18 h; procedure, shortened: as §2
Staphylococcus aureus [4] = test: Antibacterial activity against Staphylococcus aureus OCC 106 after 18 hrs; format: functional; settings: OCC 106, 18 h; procedure, shortened: as §2
[5] = tested on: Salmonella enterica subsp. enterica serovar Abony; test: Antibacterial activity against Salmonella enterica subspecies enterica serotype Abony NCTC 6017 after 18 hrs; format: functional; settings: NCTC 6017, 18 h; procedure, shortened: as §2
Escherichia hermannii = test: Antibacterial activity against Escherichia hermannii 33650 after 18 hrs; format: functional; settings: Atlantibacter hermannii, 33650, 18 h; procedure, shortened: as §2
Streptococcus viridans = test: Antibacterial activity against Streptococcus viridans OCC 234 after 18 hrs; format: functional; settings: OCC 234, 18 h; procedure, shortened: as §1
Citrobacter freundii = test: Antibacterial activity against Citrobacter freundii 8090 after 18 hrs; format: functional; settings: Citrobacter freundii, 8090, 18 h; procedure, shortened: as §2
Klebsiella aerogenes [6] = test: Antibacterial activity against Klebsiella aerogenes NCTC 8167 after 18 hrs; format: functional; settings: NCTC 8167, 18 h; procedure, shortened: as §2
[7] = tested on: Staphylococcus saprophyticus; test: Antibacterial activity against Staphylococcus saprophyticus ATCC 15305 after 18 hrs; format: functional; settings: ATCC 15305, 18 h; procedure, shortened: as §1
Staphylococcus aureus [8] = test: Antibacterial activity against Staphylococcus aureus ATCC 6538P after 18 hrs; format: functional; procedure, shortened: as §2
Klebsiella pneumoniae [9] = test: Antibacterial activity against Klebsiella pneumoniae ATCC 10031 after 18 hrs; format: functional; settings: ATCC 10031, 18 h; procedure, shortened: as §2
Proteus vulgaris = test: Antibacterial activity against Proteus vulgaris OCC 195 after 18 hrs; format: functional; settings: OCC 195, 18 h; procedure, shortened: as §2
Serratia marcescens = test: Antibacterial activity against Serratia marcescens OCC 217 after 18 hrs; format: functional; settings: OCC 217, 18 h; procedure, shortened: as §2
[10] = Antibacterial activity against Salmonella enterica subspecies enterica serotype Indiana OCC 597 after 18 hrs; format: functional, Salmonella enterica subsp. enterica serovar Indiana; settings: OCC 597, 18 h; procedure, shortened: as §2
[11] = tested on: Staphylococcus haemolyticus; test: Antibacterial activity against Staphylococcus haemolyticus OCC 2223 after 18 hrs; format: functional; settings: OCC 2223, 18 h; procedure, shortened: as §1
Klebsiella pneumoniae [12] = test: Antibacterial activity against Klebsiella pneumoniae ATCC 13883 after 18 hrs; format: functional; settings: ATCC 13883, 18 h; procedure, shortened: as §2
Cronobacter sakazakii = test: Antibacterial activity against Cronobacter sakazakii 29544 after 18 hrs; format: functional; settings: Cronobacter sakazakii, 29544, 18 h; procedure, shortened: as §2
Streptococcus pyogenes = test: Antibacterial activity against Streptococcus pyogenes ATCC 19615 after 18 hrs; format: functional; settings: ATCC 19615, 18 h; procedure, shortened: as §1
Staphylococcus aureus [13] = test: Antibacterial activity against Staphylococcus aureus NCTC 13758 after 18 hrs; format: functional; settings: NCTC 13758, 18 h; procedure, shortened: as §2
Staphylococcus aureus [14] = test: Antibacterial activity against Staphylococcus aureus ATCC 6538 after 18 hrs; format: functional; settings: ATCC 6538, 18 h; procedure, shortened: as §2
Escherichia coli [15] = test: Antibacterial activity against Escherichia coli ATCC 25922 after 18 hrs; format: functional; settings: ATCC 25922, 18 h; procedure, shortened: as §2
[16] = Antibacterial activity against Salmonella enterica subspecies enterica serotype Dublin OCC 627 after 18 hrs; format: functional, Salmonella enterica subsp. enterica serovar Dublin; settings: OCC 627, 18 h; procedure, shortened: as §2
Staphylococcus aureus [17] = test: Antibacterial activity against Staphylococcus aureus ATCC 9144 after 18 hrs; format: functional; settings: ATCC 9144, 18 h; procedure, shortened: as §2
[18] = tested on: Staphylococcus epidermidis; test: Antibacterial activity against Staphylococcus epidermidis ATCC 12228 after 18 hrs; format: functional; settings: ATCC 12228, 18 h; procedure, shortened: as §2
Bacillus subtilis = test: Antibacterial activity against Bacillus subtilis NCTC 10073 after 18 hrs; format: functional; settings: NCTC 10073, 18 h; procedure, shortened: as §2

MIC (Streptococcus pneumoniae): 64 µg/mL (≈ 152 µM) | MIC (Proteus mirabilis): 4 µg/mL (≈ 9.49 µM) | MIC (Escherichia coli [1]): 0.5 to 4 µg/mL (≈ 1.19 to 9.49 µM) | MIC (Klebsiella aerogenes [2]): 8 µg/mL (≈ 19 µM) | MIC [3]: 0.5 µg/mL (≈ 1.19 µM) | MIC (Enterococcus faecalis): 128 µg/mL (≈ 304 µM) | MIC (Staphylococcus aureus [4]): 0.5 µg/mL (≈ 1.19 µM) | MIC [5]: 2 to 8 µg/mL (≈ 4.74 to 19 µM) | MIC (Escherichia hermannii): 1 µg/mL (≈ 2.37 µM) | MIC (Streptococcus viridans): 128 µg/mL (≈ 304 µM) | MIC (Citrobacter freundii): 8 µg/mL (≈ 19 µM) | MIC (Klebsiella aerogenes [6]): 4 µg/mL (≈ 9.49 µM) | MIC [7]: 8 µg/mL (≈ 19 µM) | MIC (Staphylococcus aureus [8]): 0.5 µg/mL (≈ 1.19 µM) | MIC (Klebsiella pneumoniae [9]): 0.5 µg/mL (≈ 1.19 µM) | MIC (Proteus vulgaris): 16 µg/mL (≈ 37.9 µM) | MIC (Serratia marcescens): > 256 µg/mL | MIC [10]: 2 to 8 µg/mL (≈ 4.74 to 19 µM) | MIC (Klebsiella pneumoniae [12]): 0.5 µg/mL (≈ 1.19 µM) | MIC (Cronobacter sakazakii): 8 µg/mL (≈ 19 µM) | MIC (Streptococcus pyogenes): 16 µg/mL (≈ 37.9 µM) | MIC (Staphylococcus aureus [13]): 0.5 µg/mL (≈ 1.19 µM) | MIC (Staphylococcus aureus [14]): 0.5 µg/mL (≈ 1.19 µM) | MIC (Escherichia coli [15]): 0.5 to 4 µg/mL (≈ 1.19 to 9.49 µM) | MIC [16]: 2 to 8 µg/mL (≈ 4.74 to 19 µM) | MIC (Staphylococcus aureus [17]): 0.5 µg/mL (≈ 1.19 µM) | MIC [18]: 0.5 µg/mL (≈ 1.19 µM) | MIC (Bacillus subtilis): 32 µg/mL (≈ 75.9 µM)
SMILES: O[C@@H]1[C@@H](Oc2cc(Cl)ccc2Oc2ccc(Cl)cc2Cl)OC[C@@H](O)[C@H]1O
MIC [11]: 0.5 µg/mL (≈ 1.19 µM)
